From PubChem BioAssay
E-selectin induc: E-selectin induction in HUVECs, primary screen, imaging, HUVEC, immunofluorescence imaging, single point | normalized: neutral wells 0, TNF-alpha wells 100 | activation, % at 7.58 µM | 0.37% of 260,000 active | P16581;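 active means mean E-selectin-positive cell signal at least 10% of the positive control, reached in at least 60% of replicates, without over 20% cell loss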
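assay system = HUVEC, human umbilical vein endothelial cells | input = 3,000 HUVEC seeded per well | medium = EGM-2 growth medium on 0.1% gelatin-coated wells | dosing = one compound dose added by pin transfer | signal = immunofluorescence imaging | read-out basis = % PE-positive cells | control set = TNF-alpha, DMSO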
S100A4 MyoIIA: inhibitors of S100A4-myosin IIA peptide binding, primary screen, biochemical, fluorescence polarization, TAMRA-MyoIIA peptide | inhibition, % at 10.7 µM | 0.14% of 360,000 active | AID 652163, 2013;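 active means mean inhibition of at least 70% across replicates, with every replicate also reaching that level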
Target sequence (P26447 whole entry, looked up): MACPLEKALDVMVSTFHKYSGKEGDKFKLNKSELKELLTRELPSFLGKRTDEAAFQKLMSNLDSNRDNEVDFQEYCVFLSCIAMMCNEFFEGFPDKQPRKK
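Test system: S100A4 monomer protein. Medium: HEPES buffer with Ca2+, pH 7.2. Reagent: fluorescent myosin IIA peptide, 5 nM. Compound dosing: single-point compound testing. Timing: 5 min between mix addition and reading. Benchmarks: DMSO neutral and TFP positive wells.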
DENV2 CPE: inhibitors of DENV2 cytopathic effect, primary screen, cell-based, plate reader, single concentration; DENV2-infected cells, cytopathic effect rescue; CPE inhibition, % at 9.99 µM; 1.7% of 350,000 active; AID 651640, 2012; in the data active means CPE inhibition above about 20%, passing the limit was not always enough; tested in BHK-21 cells
XiGFP reactiv: activators of inactive X chromosome reactivation, primary screen, imaging, XiGFP fibroblasts, GFP high-content imaging, set 2; XiGFP mouse fibroblasts, % GFP-positive cells imaging, 3 d; cells co-treated with 5-aza-dC sensitizer; scaled so ellipticine positive control = 100%; 0.055% of 360,000 active; AID 743238, 2013; activation, % at 7.58 µM;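 active means mean normalized replicate activation at least 10% and every replicate at or above 10%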
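Schedule: 3 d treatment, 15 min room-temperature fixation; system: 68-5-11 XiGFP fibroblast line; buffer or medium: DMEM plus 5-aza-dC sensitizer; control set: ellipticine 6 µM positive control; compound: one concentration, pinned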
Each line names hits and unclear results; the compound was inactive in the other large screens. A selection: hits, their analogues and other compounds. The true share with any hit is near 2%.

Cc1c(NC(=O)C(C)OC(=O)c2cc(Cl)ccc2O)c(=O)n(-c2ccccc2)n1C (stereo not drawn)	DENV2 CPE 30.7
C[C@@H]1CCCCO[C@@H](CN(C)Cc2ccc(C(=O)O)cc2)[C@@H](C)CN([C@@H](C)CO)C(=O)c2cc(NC(=O)C3CCCCC3)ccc2O1	DENV2 CPE 38
C[C@@H]1CN([C@H](C)CO)C(=O)c2cc(NS(=O)(=O)c3ccc(F)cc3)ccc2O[C@@H](C)CCCCO[C@H]1CN(C)Cc1ccncc1	DENV2 CPE 50.6
CCn1nnc2cc(C(=O)Nc3cc(S(C)(=O)=O)ccc3Cl)ccc21	none
COc1ccc2c(C)c(CCC(=O)NCCCN3CCCC3=O)c(=O)oc2c1C	none (no result: E-selectin induc, XiGFP reactiv)
C[C@@H](NC(=O)C[C@H]1C=C[C@@H](NC(=O)C2CCC2)[C@H](CO)O1)c1ccccc1	S100A4 MyoIIA 101
COc1ccc(-c2ccc3c(c2)[C@H]2[C@H](CCN2C(=O)CN2CCOCC2)[C@@H](CO)N3)cc1	DENV2 CPE 100
CN1c2ccc(-c3ccccc3F)cc2[C@@H]2[C@@H](CCN2S(=O)(=O)c2ccc(F)cc2)[C@@H]1CO	DENV2 CPE 53
COc1ccc(CN(C)C[C@@H]2Oc3ccc(NC(=O)c4ccncc4)cc3C(=O)N([C@H](C)CO)C[C@H]2C)cc1	E-selectin induc 93 (no result: S100A4 MyoIIA)
CCCCn1c(SCC(=O)NC(C)(C)C)nnc1-c1ccco1	none (no result: E-selectin induc, XiGFP reactiv)
O=C1C(Cl)=C(N2CCN(c3ccccc3[N+](=O)[O-])CC2)C(=O)c2ccccc21	XiGFP reactiv 35
CN1C(=O)c2cc(NS(=O)(=O)c3ccc(Cl)cc3)ccc2OC[C@H]2O[C@@H](CC(=O)Nc3ccc4c(c3)COC4)CC[C@@H]21	none (no result: S100A4 MyoIIA)
CC(C)NC(=O)Nc1ccc2c(c1)C(=O)N([C@@H](C)CO)C[C@@H](C)[C@H](CN(C)C(=O)NC1CCCCC1)OCCCC[C@@H](C)O2	none
COc1cccc(S(=O)(=O)Nc2ccc3c(c2)C(=O)N(C)C[C@H](OC)[C@H](C)CN(C(=O)Cc2cccnc2)[C@@H](C)CO3)c1	none
Cc1noc(C)c1NC(=O)N(C)C[C@H]1OCCCC[C@H](C)Oc2ccc(NS(=O)(=O)c3ccccc3)cc2C(=O)N([C@@H](C)CO)C[C@@H]1C	none
Cc1ccc(OCCCCCCN2CCNCC2)c(Br)c1	none (no result: E-selectin induc)
C[C@@H]1CN([C@@H](C)CO)C(=O)Cc2cc(NC(=O)c3ccncc3)ccc2O[C@H]1CN(C)Cc1ccc(C(=O)Nc2ccccc2N)cc1	DENV2 CPE 72.0
Cc1cc(C)c2c(N)c(C(=O)c3ccc(Br)cc3)oc2n1	DENV2 CPE 46 (no result: E-selectin induc)
CCN1CCN(CCNC(=O)c2ccc(CS(=O)(=O)c3c(Cl)cccc3Cl)o2)CC1	DENV2 CPE inconclusive
COc1ccc(NS(=O)(=O)c2ccc(F)c(F)c2F)cc1S(=O)(=O)N1CCOCC1	none (no result: E-selectin induc)
CC(C)(C)OC(=O)N1CCC(NC(=O)c2nc[nH]c2C(=O)NCC(=O)OCc2ccccc2)CC1	DENV2 CPE 38
COc1ccc(CN2CCC(=O)N([C@H](CO)c3ccccc3)CC2)cc1	DENV2 CPE 26.1
CCC(NS(=O)(=O)c1ccc2c(c1)NC(=O)C(C)C(=O)N2)c1cccs1 (stereo not drawn)	none
Cn1c(SCC(=O)c2cc3ccccc3o2)nnc1-c1ccccc1	DENV2 CPE 67
Cn1c2c(c(=O)n(C)c1=O)C(C(F)(F)F)(C(F)(F)F)N=C(CCC1CCCCC1)N2	none (no result: E-selectin induc)
O=C(NC(O)C(=O)c1ccccc1)c1ccccn1 (stereo not drawn)	E-selectin induc 50
CCOC(=O)COc1ccc(Br)cc1/C=C1\SC(N)=NC1=O	DENV2 CPE 37.5
O=C1N(Cc2ccccc2)Cc2ccccc2[C@@H]2OC(c3ccc(OCCCO)cc3)=N[C@]12Cc1ccccc1	DENV2 CPE 26 (no result: E-selectin induc, XiGFP reactiv)
COCC(=O)Nc1ccc2c(c1)OC[C@H](C)N(C(C)=O)C[C@H](C)[C@@H](OC)CN(C)C2=O	none
O=C(C[C@@H]1CC[C@H]2[C@@H](COC[C@H](O)CN2C(=O)c2ccc(F)cc2)O1)Nc1ccc(-c2ccccc2)cc1	E-selectin induc 38.0
CN1C(=O)N[C@@H]2c3ccccc3O[C@@]1(C)[C@@H]2CO	DENV2 CPE 20 (no result: E-selectin induc, XiGFP reactiv)
O=C(C[C@H]1CC[C@@H]2NC[C@@H](O)COC[C@H]2O1)NCCc1ccccc1	none
